These results are taken from ChEMBL document CHEMBL1156009, “Eleven amino acid glucagon-like peptide-1 receptor agonists with antidiabetic activity” (J Med Chem, 2009).

Calls of active or inactive are those of the source. No cut-off for these calls is given here. Square brackets hold non-standard residues; d marks the D form. Peptide text beside a SMILES is read from it. Bip(2'-Et-4'-OMe) = CCc1cc(OC)ccc1-c1ccc(C[C@H](N)C(=O)O)cc1; Bip(2'-Me) = Cc1ccccc1-c1ccc(C[C@H](N)C(=O)O)cc1; αMePhe(2-F) = C[C@](N)(Cc1ccccc1F)C(=O)O; αMeF = C[C@](N)(Cc1ccccc1)C(=O)O; Aib = CC(C)(N)C(=O)O Bounds are passed on as bounds.

Data set [1] has as its target T1, Glucagon-like peptide 1 receptor (Homo sapiens, UniProt P43220). The experiment in a line: Agonist activity at human GLP1R expressed in CHO cells assessed as stimulation of intracellular [3H]cAMP accumulation after 30 mins by scintillation proximity assay. In kind it is functional, cell-based. In short, it runs like this: (§1)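 CHO cells stably expressing human or mouse GLP-1R, grown in F-12 with 10% FBS plus Geneticin (0.4 mg/mL human, 1 mg/mL mouse), plated 2×10^4/well overnight. Half-log dilutions made in DMSO, then in DPBS with 0.1 mM IBMX and 0.05% BSA (final 1% DMSO). Cells exposed 30 min. cAMP read by SPA and converted to pmol via standard curve. Duplicates, at least three separate runs.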
On the technique in general: Cyclic AMP is a second messenger, typically raised through Gs and lowered through Gi signalling.

In data set [2] the target is T1, Glucagon-like peptide 1 receptor. The experiment in a line: Agonist activity at human GLP1R expressed in CHO cells assessed as stimulation of intracellular [3H]cAMP accumulation at 1 to 100 nM after 30 mins by scintillation proximity assay in presence of GLP1R antagonist truncated exendin-4(9-39). The format is functional, cell-based. In short, it runs like this:
as §1

Data set [3] shares this target. The experiment in a line: Displacement of [125I]GLP1 from human GLP1R expressed in CHO cells. The format is cell-based. For orientation: Loss of bound radioactivity is the signal in a displacement assay; it reports binding, not function.
Data set [4] concerns Mus musculus. The experiment in a line: Antidiabetic activity in insulin-resistant ob/ob mouse assessed as reduction in plasma glucose level at 30 nmol/kg, sc administered 30 mins before glucose infusion measured after 30 to 180 mins of glucose challenge by intraperitoneal glucose tolerance test. In kind it is functional, organism-based. An outline of the steps: (§2)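 Male ob/ob mice, 19 weeks old, 6 per group, randomized on fed glucose and body weight. After an 18 h fast, single sc dose in 1:1 propylene glycol/20 mM sodium phosphate pH 7.4 (0.1 mL/100 g) at -30 min. 2 g/kg glucose (50%) given ip at time 0. Tail bleeds at 0, 30, 60, 120 and 180 min into K-EDTA. Glucose measured on analyzer, insulin by ultrasensitive mouse ELISA. ANOVA with Dunnett's test versus vehicle.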

Data set [5] in a line: Agonist activity at VIP receptor. The format is functional.
The target in another data set is Glucagon receptor (Homo sapiens, UniProt P47871). The experiment in a line: Agonist activity at glucagon receptor. The format is functional.
Chain of Glucagon receptor (P47871 whole entry): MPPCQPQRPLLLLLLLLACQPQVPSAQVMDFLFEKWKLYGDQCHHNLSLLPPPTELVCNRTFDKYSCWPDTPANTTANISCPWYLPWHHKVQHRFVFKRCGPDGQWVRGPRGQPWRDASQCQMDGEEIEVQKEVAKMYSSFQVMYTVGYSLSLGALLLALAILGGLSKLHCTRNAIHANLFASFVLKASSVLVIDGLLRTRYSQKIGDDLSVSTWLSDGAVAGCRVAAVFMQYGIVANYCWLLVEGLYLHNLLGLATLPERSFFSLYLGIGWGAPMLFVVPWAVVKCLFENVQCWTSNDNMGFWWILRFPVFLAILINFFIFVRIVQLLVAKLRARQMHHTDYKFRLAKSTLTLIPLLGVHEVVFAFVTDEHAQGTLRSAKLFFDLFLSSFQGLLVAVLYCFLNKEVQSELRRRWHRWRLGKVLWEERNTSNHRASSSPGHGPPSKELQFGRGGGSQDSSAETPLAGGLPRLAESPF
In a further data set the test system is Canis familiaris. The experiment in a line: Tmin in Beagle dog at 67 ug/kg, sc by LC-MS/MS analysis. The format is ADME, organism-based, Canis lupus familiaris. The note with it: in vivo, 0.067 mg/kg.
Data set [6] in a line: Cmax in insulin-resistant ob/ob mouse at 300 nmol/kg, sc up to 24 hrs by LC-MS/MS analysis. In kind it is ADME, organism-based. Details: dose 300 nmol/kg, route subcutaneous. The note with it: in vivo. In short, it runs like this: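 ob/ob mice dosed sc at 300 nmol/kg in 1:1 propylene glycol/20 mM sodium phosphate pH 7.4. Plasma sampled at 1, 2, 4, 6, 8 and 24 h and quantified by LC-MS/MS.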

The test system of data set [7] is Mus musculus. The experiment in a line: Antidiabetic activity in insulin-resistant ob/ob mouse assessed as reduction in plasma glucose level at 300 nmol/kg, sc administered 30 mins before glucose infusion measured after 30 to 180 mins of glucose challenge by intraperitoneal glucose tolerance test. The format is functional, organism-based. An outline of the steps: as §2

Data set [8] can be described thus: Agonist activity at PACAP receptor. In kind it is functional.
Data set [9] concerns Mus musculus. The experiment in a line: Antidiabetic activity in insulin-resistant ob/ob mouse assessed as increase in plasma insulin level at 300 nmol/kg, sc administered 30 mins before glucose infusion measured after 30 mins of glucose challenge by intraperitoneal glucose tolerance test. The format is functional, organism-based. An outline of the steps:
as §2

The target of data set [10] is T2, Gastric inhibitory polypeptide receptor (Homo sapiens, UniProt P48546).
T2 sequence (P48546 whole entry): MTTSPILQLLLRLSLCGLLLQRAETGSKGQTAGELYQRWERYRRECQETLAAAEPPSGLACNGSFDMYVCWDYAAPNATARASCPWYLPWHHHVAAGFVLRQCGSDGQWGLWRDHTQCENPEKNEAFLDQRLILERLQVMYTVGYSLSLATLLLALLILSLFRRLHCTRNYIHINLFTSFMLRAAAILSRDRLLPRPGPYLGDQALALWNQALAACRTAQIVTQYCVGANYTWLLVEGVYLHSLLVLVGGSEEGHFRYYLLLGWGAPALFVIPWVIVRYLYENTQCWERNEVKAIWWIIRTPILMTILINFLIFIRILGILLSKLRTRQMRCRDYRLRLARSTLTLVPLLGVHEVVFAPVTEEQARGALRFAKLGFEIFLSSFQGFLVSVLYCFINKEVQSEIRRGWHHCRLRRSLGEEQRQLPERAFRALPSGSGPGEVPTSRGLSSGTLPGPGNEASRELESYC
The experiment in a line: Agonist activity at GIPR. In kind it is functional.

The subject of data set [11] is Mus musculus. The experiment in a line: Antidiabetic activity in insulin-resistant ob/ob mouse assessed as increase in plasma insulin level at 30 nmol/kg, sc administered 30 mins before glucose infusion measured after 30 to 180 mins of glucose challenge by intraperitoneal glucose tolerance test. The format is functional, organism-based. In short, it runs like this: as §2

Data set [12] concerns Mus musculus. The experiment in a line: Antidiabetic activity in insulin-resistant ob/ob mouse assessed as increase in plasma insulin level at 300 nmol/kg, sc administered 30 mins before glucose infusion measured after 60 mins of glucose challenge by intraperitoneal glucose tolerance test. In kind it is functional, organism-based. An outline of the steps:
as §2

The target in data set [13] is T3, Glucagon-like peptide 1 receptor (Mus musculus, UniProt O35659).
T3 sequence (O35659 whole entry): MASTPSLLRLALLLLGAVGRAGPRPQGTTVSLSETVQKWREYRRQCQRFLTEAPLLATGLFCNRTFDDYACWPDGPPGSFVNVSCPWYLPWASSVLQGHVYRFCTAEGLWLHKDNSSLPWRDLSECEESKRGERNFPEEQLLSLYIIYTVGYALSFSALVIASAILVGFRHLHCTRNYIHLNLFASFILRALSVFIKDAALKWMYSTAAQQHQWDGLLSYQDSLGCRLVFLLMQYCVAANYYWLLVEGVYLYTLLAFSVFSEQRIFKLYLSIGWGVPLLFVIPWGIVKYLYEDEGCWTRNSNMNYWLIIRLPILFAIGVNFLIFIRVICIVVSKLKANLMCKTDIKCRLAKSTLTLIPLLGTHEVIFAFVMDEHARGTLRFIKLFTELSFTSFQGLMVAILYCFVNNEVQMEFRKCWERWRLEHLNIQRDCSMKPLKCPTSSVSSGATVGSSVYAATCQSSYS
The experiment in a line: Agonist activity at mouse GLP1R expressed in CHO cells assessed as stimulation of intracellular [3H]cAMP accumulation by scintillation proximity assay. The format is functional, cell-based. An outline of the steps: as §1

For data set [14], the target named is T4, Parathyroid hormone/parathyroid hormone-related peptide receptor (Homo sapiens, UniProt Q03431).
T4 sequence (Q03431 whole entry): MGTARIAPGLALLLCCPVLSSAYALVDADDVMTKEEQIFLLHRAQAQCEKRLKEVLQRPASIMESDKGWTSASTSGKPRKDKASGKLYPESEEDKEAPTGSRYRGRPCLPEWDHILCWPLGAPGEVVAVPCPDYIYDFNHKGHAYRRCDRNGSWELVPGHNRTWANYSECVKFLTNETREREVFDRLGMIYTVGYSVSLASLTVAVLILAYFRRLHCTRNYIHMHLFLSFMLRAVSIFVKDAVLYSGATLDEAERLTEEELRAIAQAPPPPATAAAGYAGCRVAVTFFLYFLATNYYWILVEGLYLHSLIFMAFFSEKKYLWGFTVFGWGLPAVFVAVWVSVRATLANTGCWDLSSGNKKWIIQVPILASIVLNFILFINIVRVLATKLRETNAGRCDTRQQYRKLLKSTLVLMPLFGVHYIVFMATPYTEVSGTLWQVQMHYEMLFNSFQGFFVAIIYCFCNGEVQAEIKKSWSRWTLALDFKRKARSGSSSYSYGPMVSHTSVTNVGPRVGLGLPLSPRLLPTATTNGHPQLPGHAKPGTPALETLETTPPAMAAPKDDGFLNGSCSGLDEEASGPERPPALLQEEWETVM
The experiment in a line: Agonist activity at PTHR. The format is functional.

The term EC50 denotes the concentration that produces a half-maximal response. In general, IC50 refers to the concentration at which inhibition is half-maximal. Low values mean inhibition by little substance, high ones a need for much substance.

T1 sequence (P43220 whole entry): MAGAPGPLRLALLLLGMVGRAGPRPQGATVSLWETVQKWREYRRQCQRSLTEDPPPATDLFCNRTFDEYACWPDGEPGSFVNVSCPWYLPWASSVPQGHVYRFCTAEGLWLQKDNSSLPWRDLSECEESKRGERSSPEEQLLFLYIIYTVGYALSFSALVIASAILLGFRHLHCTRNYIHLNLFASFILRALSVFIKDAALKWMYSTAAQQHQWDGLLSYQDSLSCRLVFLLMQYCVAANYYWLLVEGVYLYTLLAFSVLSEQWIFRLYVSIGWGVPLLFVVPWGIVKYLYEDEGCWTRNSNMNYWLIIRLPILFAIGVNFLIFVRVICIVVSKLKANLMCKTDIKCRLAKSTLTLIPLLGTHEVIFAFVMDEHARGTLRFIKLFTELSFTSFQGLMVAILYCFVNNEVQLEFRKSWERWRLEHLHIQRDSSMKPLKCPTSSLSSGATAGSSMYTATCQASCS

For the compound `COc1ccc(-c2ccc(C[C@H](NC(=O)[C@H](CC(=O)O)NC(=O)[C@H](CO)NC(=O)[C@@H](NC(=O)[C@H](Cc3ccccc3)NC(=O)[C@@H](NC(=O)CNC(=O)[C@H](CCC(=O)O)NC(=O)[C@H](C)NC(=O)[C@@H](N)Cc3cnc[nH]3)[C@@H](C)O)[C@@H](C)O)C(=O)N[C@@H](Cc3ccc(-c4ccccc4C)cc3)C(N)=O)cc2)c(C)c1`, in data set [1], the EC50 came to 35 nM.

For `COc1cccc(-c2ccc(C[C@H](NC(=O)[C@H](CC(=O)O)NC(=O)[C@H](CO)NC(=O)[C@@H](NC(=O)[C@H](Cc3ccccc3)NC(=O)[C@@H](NC(=O)CNC(=O)[C@H](CCC(=O)O)NC(=O)[C@H](C)NC(=O)[C@@H](N)Cc3cnc[nH]3)[C@@H](C)O)[C@@H](C)O)C(=O)N[C@@H](Cc3ccc(-c4ccccc4C)cc3)C(N)=O)cc2)c1`, in [1], the EC50 was found to be 965 nM.

`C[C@H](NC(=O)[C@@H](N)Cc1cnc[nH]1)C(=O)N[C@@H](CCC(=O)O)C(=O)NCC(=O)N[C@H](C(=O)N[C@@H](Cc1ccccc1)C(=O)N[C@H](C(=O)N[C@@H](CO)C(=O)N[C@@H](CC(=O)O)C(=O)N[C@@H](Cc1ccc(-c2ccccc2)cc1)C(=O)N[C@@H](Cc1ccc(-c2ccccc2)cc1)C(N)=O)[C@@H](C)O)[C@@H](C)O`: in data set [2], the outcome was inactive. In addition, in data set [1], the EC50 was determined as 545 nM. Besides, the outcome in [3] was Active.

With `CCc1cc(OC)ccc1-c1ccc(C[C@H](NC(=O)[C@H](CC(=O)O)NC(=O)[C@H](CO)NC(=O)[C@@H](NC(=O)[C@](C)(Cc2ccccc2)NC(=O)[C@@H](NC(=O)CNC(=O)[C@H](CCC(=O)O)NC(=O)[C@H](C)NC(=O)[C@@H](N)Cc2cnc[nH]2)[C@@H](C)O)[C@@H](C)O)C(=O)N[C@@H](Cc2ccc(-c3ccccc3C)cc2)C(N)=O)cc1` (H-HAEGT[αMeF]TSD[Bip(2'-Et-4'-OMe)][Bip(2'-Me)]-NH2), the EC50 in data set [1] amounted to 2.4 nM.

On to `CCc1cc(OC)ccc1-c1ccc(C[C@H](NC(=O)[C@H](CC(=O)O)NC(=O)[C@H](CO)NC(=O)[C@@H](NC(=O)[C@](C)(Cc2ccccc2)NC(=O)[C@@H](NC(=O)CNC(=O)[C@H](CCC(=O)O)NC(=O)C(C)(C)NC(=O)[C@@H](N)Cc2cnc[nH]2)[C@@H](C)O)[C@@H](C)O)C(=O)N[C@@H](Cc2ccc(-c3ccccc3C)cc2)C(N)=O)cc1` (H-H[Aib]EGT[αMeF]TSD[Bip(2'-Et-4'-OMe)][Bip(2'-Me)]-NH2), for which, in data set [1], the EC50 amounted to 0.28 nM.

With `CCc1cc(OC)ccc1-c1ccc(C[C@H](NC(=O)[C@H](CC(=O)O)NC(=O)[C@H](CO)NC(=O)[C@@H](NC(=O)[C@](C)(Cc2ccccc2F)NC(=O)[C@@H](NC(=O)CNC(=O)[C@H](CCC(=O)O)NC(=O)C(C)(C)NC(=O)[C@@H](N)Cc2cnc[nH]2)[C@@H](C)O)[C@@H](C)O)C(=O)N[C@@H](Cc2ccc(-c3ccccc3C)cc2)C(N)=O)cc1` (H-H[Aib]EGT[αMePhe(2-F)]TSD[Bip(2'-Et-4'-OMe)][Bip(2'-Me)]-NH2), the outcome in the data set on Mus musculus [4], in the data set with Mus musculus [7], in the data set with Mus musculus [9], in the data set on Mus musculus [11] and in the data set with Mus musculus [12] was Active. Also, the EC50 in data set [5] was more than 10000 nM; at Glucagon receptor, more than 10000 nM; in data set [8], more than 10000 nM; in data set [10], more than 10000 nM; in data set [1], 0.087 nM; in data set [13], 2.4 nM. Besides, in data set [14], the EC50 was more than 10000 nM. Further, the IC50 (in data set [5]; on Glucagon receptor; in data set [8]; in data set [10]; in data set [14]) was more than 10000 nM in each case. Further, the Tmin in the data set with Canis familiaris was 8 h. This compound yielded a Cmax in [6] of more than 2000 nM.
